Values after ≈ are worked out from the molar mass of the structure shown.
Legend:
[1] = Bioavailability in mouse at 40 mg/kg, po; format: ADME, organism-based; conditions: in vivo
Helicobacter pylori [2] = test: Antibacterial activity against hefC-deficient Helicobacter pylori by NCCLS method; format: functional
How it was run: (§1)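 H. pylori MICs determined following NCCLS guidelines; values carry a twofold variance.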

Mus musculus = test: Plasma concentration in mouse at 40 mg/kg, po; format: ADME, organism-based; design: dose 40 mg/kg, route oral; conditions: in vivo
Glutamate racemase = target: T1, Glutamate racemase (Helicobacter pylori (strain ATCC 700392 / 26695) (Campylobacterpylori), UniProt P56068); test: Inhibition of Helicobacter pylori MurI
T1 sequence (P56068 whole entry): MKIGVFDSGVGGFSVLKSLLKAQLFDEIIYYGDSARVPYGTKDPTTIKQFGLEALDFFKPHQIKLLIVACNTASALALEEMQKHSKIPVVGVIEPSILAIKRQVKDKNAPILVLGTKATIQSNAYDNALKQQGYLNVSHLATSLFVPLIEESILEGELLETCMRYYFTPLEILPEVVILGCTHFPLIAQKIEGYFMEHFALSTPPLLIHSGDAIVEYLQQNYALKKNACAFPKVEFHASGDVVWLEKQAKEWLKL

[3] = Intrinsic clearance in mouse liver microsome; format: ADME; conditions: liver microsomes
How it was run: (§2)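 Compounds incubated in vitro with human or mouse liver microsomes; parent and metabolite followed over roughly 30 min incubation; intrinsic clearance expressed as µl/min/mg.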

Helicobacter pylori [4] = test: Antibacterial activity against wild type Helicobacter pylori by NCCLS method; format: functional; how it was run: as §1
[5] = Intrinsic clearance in human liver microsome; format: ADME; conditions: liver microsomes; how it was run: as §2
[6] = Aqueous solubility of compound; format: physicochemical; conditions: buffer
[7] = Bioavailability in mouse; format: ADME, organism-based; conditions: in vivo
[8] = Equilibrium solubility of compound; format: physicochemical

bioavailability [1]	MIC (Helicobacter pylori [2])	Cp (Mus musculus)	IC50 (Glutamate racemase)	microsomal CLint [3]	MIC (Helicobacter pylori [4])	microsomal CLint [5]	solubility [6]	bioavailability [7]	solubility thermodynamic [8]	Structure (SMILES)
60%	0.5 µg/mL (≈ 0.904 µM)	1.2 µg/mL	34 nM	< 14 µL/min/mg	2 µg/mL (≈ 3.62 µM)	20 µL/min/mg				Cn1cc(S(C)(=O)=O)cc1-c1c2c(=O)n(C)c(=O)n(CC3CC3)c2nn1Cc1ccnc2ccc(Cl)cc12
	4 µg/mL (≈ 7.22 µM)		160 nM	56 µL/min/mg	16 µg/mL (≈ 28.9 µM)	23 µL/min/mg				Cn1cc(S(C)(=O)=O)nc1-c1c2c(=O)n(C)c(=O)n(CC3CC3)c2nn1Cc1ccnc2ccc(Cl)cc12
7.5%	0.25 µg/mL (≈ 0.5 µM)		26 nM	50 µL/min/mg	0.5 µg/mL (≈ 1 µM)	< 14 µL/min/mg	< 0.4 µM	< 10%		Cn1cc(C#N)cc1-c1c2c(=O)n(C)c(=O)n(CC3CC3)c2nn1Cc1ccnc2ccc(Cl)cc12
	0.25 µg/mL (≈ 0.451 µM)		16 nM	< 14 µL/min/mg	32 µg/mL (≈ 57.8 µM)	22 µL/min/mg				Cn1cc(S(N)(=O)=O)cc1-c1c2c(=O)n(C)c(=O)n(CC3CC3)c2nn1Cc1ccnc2ccc(Cl)cc12
	2 µg/mL (≈ 3.69 µM)		31 nM	> 100 µL/min/mg	16 µg/mL (≈ 29.5 µM)	49 µL/min/mg				Cn1cc(S(C)(=O)=O)nc1-c1c2c(=O)n(C)c(=O)n(CC3CC3)c2nn1Cc1c[nH]c2ccc(Cl)cc12
	4 µg/mL (≈ 7.21 µM)		33 nM	56 µL/min/mg	16 µg/mL (≈ 28.8 µM)	23 µL/min/mg				Cn1cc(S(C)(=O)=O)cc1-c1c2c(=O)n(C)c(=O)n(CC3CC3)c2nn1Cc1cn(C)c2ccc(Cl)cc12
	0.5 µg/mL (≈ 0.899 µM)		57 nM	> 100 µL/min/mg	1 µg/mL (≈ 1.8 µM)	> 100 µL/min/mg				Cc1oc(S(C)(=O)=O)cc1-c1c2c(=O)n(C)c(=O)n(CC3CC3)c2nn1Cc1cn(C)c2ccc(Cl)cc12
	4 µg/mL (≈ 6.85 µM)		55 nM		16 µg/mL (≈ 27.4 µM)					CONS(=O)(=O)c1cc(-c2c3c(=O)n(C)c(=O)n(CC4CC4)c3nn2Cc2ccnc3ccc(Cl)cc23)n(C)c1
	0.5 µg/mL (≈ 0.924 µM)		26 nM	64 µL/min/mg	4 µg/mL (≈ 7.39 µM)	49 µL/min/mg				Cn1cc(S(C)(=O)=O)cc1-c1c2c(=O)n(C)c(=O)n(CC3CC3)c2nn1Cc1c[nH]c2ccc(Cl)cc12
	> 64 µg/mL		1500 nM	14 µL/min/mg	> 64 µg/mL	17 µL/min/mg				Cn1c(=O)c2c(-c3ccc(S(C)(=O)=O)o3)n(Cc3ccnc4ccc(Cl)cc34)nc2n(CC2CC2)c1=O
	4 µg/mL (≈ 6.96 µM)		59 nM	22 µL/min/mg	4 µg/mL (≈ 6.96 µM)	19 µL/min/mg				Cn1c(=O)c2c(-c3oc(S(C)(=O)=O)cc3Cl)n(Cc3ccnc4ccc(Cl)cc34)nc2n(CC2CC2)c1=O
	0.5 µg/mL (≈ 0.899 µM)		27 nM	> 100 µL/min/mg	16 µg/mL (≈ 28.8 µM)	> 100 µL/min/mg				CNS(=O)(=O)c1cc(-c2c3c(=O)n(C)c(=O)n(CC4CC4)c3nn2Cc2c[nH]c3ccc(Cl)cc23)n(C)c1
			51 nM	61 µL/min/mg	4 µg/mL (≈ 7.22 µM)	22 µL/min/mg				Cc1oc(S(C)(=O)=O)cc1-c1c2c(=O)n(C)c(=O)n(CC3CC3)c2nn1Cc1ccnc2ccc(Cl)cc12
10%	0.5 µg/mL (≈ 0.931 µM)		37 nM	> 100 µL/min/mg	16 µg/mL (≈ 29.8 µM)	> 100 µL/min/mg			120 µM (≈ 64.4 µg/mL)	Cn1cc([S+](C)[O-])cc1-c1c2c(=O)n(C)c(=O)n(CC3CC3)c2nn1Cc1ccnc2ccc(Cl)cc12 (configuration not stated)
	4 µg/mL (≈ 7.62 µM)		23 nM	> 100 µL/min/mg	16 µg/mL (≈ 30.5 µM)	> 100 µL/min/mg				Cn1cc([S+](C)[O-])cc1-c1c2c(=O)n(C)c(=O)n(CC3CC3)c2nn1Cc1c[nH]c2ccc(Cl)cc12 (configuration not stated)
	8 µg/mL (≈ 14 µM)		36 nM		8 µg/mL (≈ 14 µM)					CONS(=O)(=O)c1cc(-c2c3c(=O)n(C)c(=O)n(CC4CC4)c3nn2Cc2c[nH]c3ccc(Cl)cc23)n(C)c1
	0.5 µg/mL (≈ 0.921 µM)		38 nM	> 100 µL/min/mg	> 32 µg/mL	56 µL/min/mg				Cn1cc(S(N)(=O)=O)nc1-c1c2c(=O)n(C)c(=O)n(CC3CC3)c2nn1Cc1c[nH]c2ccc(Cl)cc12
	1 µg/mL (≈ 1.76 µM)		44 nM	> 100 µL/min/mg	16 µg/mL (≈ 28.2 µM)	> 100 µL/min/mg				CNS(=O)(=O)c1cc(-c2c3c(=O)n(C)c(=O)n(CC4CC4)c3nn2Cc2ccnc3ccc(Cl)cc23)n(C)c1

Reference: ChEMBL document CHEMBL1155910, “Design of Helicobacter pylori glutamate racemase inhibitors as selective antibacterial agents: a novel pro-drug approach to increase exposure” (Bioorg Med Chem Lett, 2008)
